Assay outcomes: PubChem, several laboratories
NPY Y2 blocker = blocks the human neuropeptide Y Y2 receptor. P49146. NPY-Y2 expressing cells, antagonist mode. inhibition, % at 2.7 µM. actives 0.99% (n = 140,000). AID 793; in the data active means inhibition above about 17%;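 further: 0% = vehicle with agonist challenge and 100% = reference antagonist with challenge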
Target sequence (P49146 whole entry, looked up): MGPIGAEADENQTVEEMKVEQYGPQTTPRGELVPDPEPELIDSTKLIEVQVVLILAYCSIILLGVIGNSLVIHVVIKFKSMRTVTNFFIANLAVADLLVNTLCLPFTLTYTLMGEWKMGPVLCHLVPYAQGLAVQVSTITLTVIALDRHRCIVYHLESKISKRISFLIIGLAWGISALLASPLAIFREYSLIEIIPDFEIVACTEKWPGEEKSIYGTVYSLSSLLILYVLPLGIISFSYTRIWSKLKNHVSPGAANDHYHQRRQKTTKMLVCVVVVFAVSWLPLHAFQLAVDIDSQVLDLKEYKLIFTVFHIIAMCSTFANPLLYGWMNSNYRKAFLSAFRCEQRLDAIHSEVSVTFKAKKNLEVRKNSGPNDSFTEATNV
EP2 antag = blocks the human prostaglandin E2 receptor EP2; C6 glioma cells expressing human EP2, cAMP TR-FRET; cells stimulated with saturating PGE2; actives 0.52% (n = 260,000); inhibition, % at 25 µM;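 active means percent inhibition above 40 after rounding to a whole number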;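 further: rat C6 glioma host cells with rolipram phosphodiesterase inhibitor present; the protocol text gives 20 µM as final concentration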
NPY-Y1 antag = antagonists of human neuropeptide Y receptor Y1; P25929; HEK293-CNG Y1 cells, membrane potential fluorescence; NPY at EC95, then isoproterenol; inhibition, % at 3.6 µM; actives 1% (n = 200,000); AID 1040;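 active means inhibition above the campaign mean inhibition of all tested compounds plus 3 SD, cut at about 20% in these data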;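 further: 0% = DMSO wells given NPY plus isoproterenol and 100% = isoproterenol alone without NPY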
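Assay system: HEK293 cells with Y1 receptor plus CNG channel | Probe or stimulus: NPY (25 nM), isoproterenol (1 µM), Ro 20-1724 (25 µM) | Timing: Compound incubation 1 h at room temperature, readout 45 min post-stimulation | Measured by: Membrane-potential fluorescent dye readout | Benchmarks: High control isoproterenol alone, low control NPY with isoproterenol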
NPY2 pot ag = potentiators or agonists of human neuropeptide Y receptor Y2; P49146; cells expressing NPY-Y2, potentiator/agonist read-out; activation, % at 3.6 µM; actives 0.45% (n = 220,000); AID 1359; in the data active means activation above about 27%;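 further: cells stimulated with NPY near EC25 plus isoproterenol at EC100; 0% = vehicle plus submaximal agonist and 100% = vehicle plus saturating agonist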
NPY1 pot ag = potentiates or activates human NPY-Y1 receptor; P25929; actives 0.37% (n = 220,000); activation, % at 3.6 µM; NPY-Y1 expressing cells, potentiator/agonist activation; AID 1304; in the data active means activation above about 33%, passing the limit was not always enough;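 further: cells stimulated with NPY at EC10 then isoproterenol at EC100; 0% = low agonist plus stimulus and 100% = saturating agonist plus stimulus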
EP2 mod = EP2 receptor (human) modulation. induction, % at 25 µM. P43116. actives 0.83% (n = 260,000). EP2-expressing cells, cAMP HTRF FRET, PGE2 co-stimulation;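 active means compounds whose cAMP rise, as percent of the full-agonist control response, exceeds 60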;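 further: rat C6 glioma line stably carrying human EP2 under a CMV promoter; the protocol text gives 20 µM as final concentration; 100% = response of wells given 1 µM PGE2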
NPY1 antag ctr = counter-screen for NPY-Y2 antagonists: human NPY-Y1 antagonism. inhibition, % at 3.6 µM. actives 19% (n = 710). shares compounds with NPY Y2 blocker. cell-based NPY-Y1 antagonism counterscreen. AID 1256; in the data active means inhibition above about 20%;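 further: cells challenged with NPY then isoproterenol with cAMP sensed through a CNG channel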
NPY2 antag conf = confirmation of human neuropeptide Y receptor Y2 antagonists; HEK293 NPY-Y2 CNG channel, membrane potential fluorescence; inhibition, % at 2.8 µM; actives 32% (n = 710); shares compounds with NPY Y2 blocker; AID 1257;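 active means mean inhibition of triplicate wells above the hit cutoff set in the primary screen, cut at about 17% in these data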;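 further: 0% = DMSO with NPY challenge and 100% = BIIE0246 high control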
* hit, by the source's call. Hits are enriched below; roughly 2.8% of the tested compounds scored in any of these assays.

For Cc1ccc(C(C)C(=O)N2CCn3cc(C(F)(F)F)nc3C2)cc1 (centres undefined) the results were EP2 antag 2 and EP2 mod -17.
For COCc1[nH]nc2c1C(c1ccsc1)C(C#N)=C(N)O2 (centres undefined) the results were NPY Y2 blocker 2, EP2 antag 7, NPY-Y1 antag 2, NPY2 pot ag 1, NPY1 pot ag -4 and EP2 mod -4.
`CCN(CC)c1ccc(C(=O)OCC(=O)Nc2ccccc2-c2ccccc2)cc1` gave NPY Y2 blocker 21*, EP2 antag 9, NPY-Y1 antag 6, NPY2 pot ag 0, NPY1 pot ag -29, EP2 mod 38, NPY1 antag ctr 12 and NPY2 antag conf 11.
Screening Cc1ccc(C(=O)CSc2nnc(COc3cc(C)cc(C)c3)o2)cc1 returned NPY Y2 blocker 21*, EP2 antag 4, NPY-Y1 antag 7, NPY2 pot ag 1, NPY1 pot ag -5, EP2 mod -50, NPY1 antag ctr 13 and NPY2 antag conf 20*.
`COC(=O)c1c(C)oc2ccc(N(C(=O)c3ccncc3)S(=O)(=O)c3ccc4ccccc4c3)cc12` gave NPY Y2 blocker 23*, EP2 antag 4, NPY-Y1 antag 3, NPY2 pot ag -31, NPY1 pot ag -18, EP2 mod 8, NPY1 antag ctr 19 and NPY2 antag conf 31*.
`CS(=O)(=O)N(CC(=O)Nc1ccc2c(c1)OCCO2)c1ccc(Cl)c(Cl)c1` gave EP2 antag 6 and EP2 mod -58.
Cc1ccc(C(=O)C2=C(O)C(=O)N(CCc3ccccc3)C2c2cccs2)o1 (centres undefined) was read as EP2 antag 16 and EP2 mod 38.
For COc1ccc(/C=C/C(=O)NC(C)CCc2ccccc2)cc1 (centres undefined) the results were NPY Y2 blocker 22*, EP2 antag 13, NPY-Y1 antag 19, NPY2 pot ag 3, NPY1 pot ag 2, EP2 mod -51, NPY1 antag ctr 11 and NPY2 antag conf 7.
`Cc1sc2ncnc(SCC(=O)N3CCCCC3C)c2c1C` (centres undefined) gave EP2 antag 6 and EP2 mod -2.
Screening CCC[n+]1cccc2c3ccccc3ccc21 returned EP2 antag 4 and EP2 mod -14.
For Nc1c(C(=O)Nc2ccccc2)sc2nc3c(c(-c4ccco4)c12)CCCC3 the results were NPY Y2 blocker 0, EP2 antag 10, NPY-Y1 antag 6, NPY2 pot ag -16, NPY1 pot ag -50 and EP2 mod 16.
`Cc1cccc(-c2cc(C(=O)Nc3ccc4c(c3)OCCO4)c3ccccc3n2)c1` gave NPY Y2 blocker 26*, NPY-Y1 antag 3, NPY2 pot ag -34, NPY1 pot ag -76, EP2 mod -1, NPY1 antag ctr 26* and NPY2 antag conf 43*.
Screening NS(=O)(=O)c1ccc(N=C2C(=O)Nc3ccccc32)cc1 returned EP2 antag 6, NPY2 pot ag 7, NPY1 pot ag 16 and EP2 mod -8.
For Cc1ccc(N2C(=O)CSC2c2ccc3c(c2)OCO3)cc1 (centres undefined) the results were NPY Y2 blocker 18*, NPY-Y1 antag 0, NPY2 pot ag 1, NPY1 pot ag -1, EP2 mod -4, NPY1 antag ctr 2 and NPY2 antag conf 2.
Screening Cn1c(C(=O)NCC2CCCO2)cc2c(=O)n3ccccc3nc21 (centres undefined) returned NPY Y2 blocker 2, EP2 antag 10, NPY-Y1 antag 4, NPY2 pot ag -8, NPY1 pot ag 10 and EP2 mod 17.
For c1ccc(N2CCN(c3nc(NCc4ccco4)c4ccccc4n3)CC2)cc1 the results were NPY Y2 blocker 19*, EP2 antag 15, NPY-Y1 antag 12, NPY2 pot ag 32*, NPY1 pot ag -7, EP2 mod -34, NPY1 antag ctr 9 and NPY2 antag conf 7.
For O=C(COc1ccccc1CNCc1ccccc1)Nc1ccccc1 the results were NPY Y2 blocker 21*, EP2 antag 8, NPY-Y1 antag 19, NPY2 pot ag -31, NPY1 pot ag -36, EP2 mod -20, NPY1 antag ctr 14 and NPY2 antag conf 25*.
COC(=O)COc1ccc(/C=C2/Sc3ccccc3C2=O)cc1 was read as EP2 antag 3 and EP2 mod -11.
For CCn1cc(CN(C)S(=O)(=O)c2ccc3ccccc3c2)c(C)n1 the results were NPY Y2 blocker 25*, EP2 antag 3, NPY-Y1 antag -1, NPY2 pot ag 14, NPY1 pot ag 1, EP2 mod -14, NPY1 antag ctr 12 and NPY2 antag conf 1.
COC(=O)CSc1nnc(-c2ccc(S(=O)(=O)NCc3ccccc3Cl)cc2)o1 was read as NPY Y2 blocker 0, EP2 antag 11, NPY-Y1 antag -17, NPY2 pot ag 81*, NPY1 pot ag 80* and EP2 mod -16.
`COc1ccc(N2CCN(/C(=N\S(=O)(=O)c3ccccc3)Nc3nc(C)cc(C)n3)CC2)cc1` gave NPY Y2 blocker 3, EP2 antag 10, NPY-Y1 antag 3, NPY2 pot ag -15, NPY1 pot ag -20 and EP2 mod 25.
Screening O=C(Nc1ncnc2c1ncn2C1OC(COC(=O)c2ccccc2)C(F)C1O)c1ccccc1 (centres undefined) returned NPY Y2 blocker 0, EP2 antag 20, NPY-Y1 antag 7, NPY2 pot ag -4, NPY1 pot ag -4 and EP2 mod -10.
For Cc1ccc(C(C(=O)NC2CCCCC2)N(Cc2ccco2)C(=O)Cc2c[nH]c3ccccc23)o1 (centres undefined) the results were NPY Y2 blocker 19*, EP2 antag 5, NPY-Y1 antag 14, NPY2 pot ag -5, NPY1 pot ag -5, EP2 mod 54, NPY1 antag ctr 13 and NPY2 antag conf 11.
Screening CCn1ncc(C(=O)N2CCCC(c3ncncc3-c3ccncc3)C2)c1C (centres undefined) returned EP2 mod -8.
Cc1cc(C)c2[nH]c(C(=O)NCc3nc(-c4ccccc4)no3)c(C)c2c1 was read as EP2 antag 12 and EP2 mod -54.
For CCOc1ccccc1NC(=O)c1sc(NC(=O)c2ccccc2)c(C(=O)OC)c1C the results were EP2 antag 8 and EP2 mod 0.
